This note sets out measurements from the EternaBench riboswitch data.

This data set deals with MS2 coat protein. Description: apparent Kd, MS2 coat protein; higher = weaker binding; RNA-MaP array. In a few lines:
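Fluorescently labeled MS2 coat protein, from 1.5 nM to 3 μM, was incubated at room temperature with designed RNAs transcribed on an Illumina sequencing chip from sequenced DNA templates. Times ran from 0.8–1.5 h at the lowest concentrations to 10–20 min at the highest, in Tris-HCl pH 7.5 buffer with KCl, MgCl2, BSA, DTT, tRNA and Tween20, with or without input ligand. Each apparent Kd is the median of per-cluster binding-curve fits, and designs with fewer than 10 measured clusters were excluded.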

[1] abbreviates: designed as: ON switch for flavin mononucleotide, no ligand.
Where [2] appears, read: ligand present: flavin mononucleotide, designed as: ON switch for flavin mononucleotide.
Where [3] appears, read: designed as: OFF switch for flavin mononucleotide, no ligand.
Where [4] appears, read: ligand present: flavin mononucleotide, designed as: OFF switch for flavin mononucleotide.
Where [5] appears, read: designed as: OFF switch for theophylline, no ligand.
The mark [6] stands for this setting: ligand present: theophylline, designed as: OFF switch for theophylline.
Where [7] appears, read: designed as: OFF switch for tryptophan, no ligand.
[8] abbreviates: ligand present: tryptophan, designed as: OFF switch for tryptophan.
The mark [9] stands for this setting: ligand present: theophylline, designed as: ON switch for theophylline.

A word on the apparent Kd: it is a dissociation constant that holds for the conditions of the assay. For the sequence “CUAUCACAUGAGGAUCACCCAUGUAUGAUAAUCAUAGGAUAUAGUGCCAGCCAUAAUUUACUAGAAGGAUGUUUCU”, the “apparent Kd” value came out at 11.7 nM under setting [1] and 10.1 nM under setting [2].

Regarding “GCAUGACAUGAGGAUCACCCAUGUGAAUUGUAGGAAGGAUAUAAUACUUGAUCCGCUGUCUUAGAAGGUCCAUAAU”, the “apparent Kd” value runs as follows: under setting [1], 28.6 nM; under setting [2], 19.6 nM.

As to “UUUAACACCGGCAAGGAUAUUCUACAAAGAACAUGAGGAUCACCCAUGUCAACAAUCUACAUCACGAAGAAGGUGCAUCGGAUUAA”, the “apparent Kd” value was 17.4 nM under setting [1] and 9.95 nM under setting [2].

On to “GUACACUCCACAGGAUAUGGUGUAGACCCUACGCCAGAAGGGUGCGUGGGUACAUGAGGAUCACCCAUGUUAAGUUUACAUACG”, for which the “apparent Kd” value is 12.9 nM under setting [3] and 15.5 nM under setting [4].

With “AAAUGGACGGCAGGAUAUGGACAAGGAAUAUUACCAGAAGGGCCCUAAUGCUCAUACAUGAGGAUCACCCAUGUUGUAAUCAAU”, the “apparent Kd” value reads like this: under setting [3], 17.8 nM; under setting [4], 12.7 nM.

Regarding “AAUUGGAUCACAUGAGGAUCACCCAUGUCGGAAACUUUACUCAGAAGGAUGUGUACUUUUUCCACAUAGGAUAUGAGUACGACA”, the “apparent Kd” value by setting is: under setting [3], 69.5 nM; under setting [4], 74.6 nM.

Turning to “AAACGAGAGACAGAUACCAGCGCAGGAACGGAGUAUGGUGACAUGAGGAUCACCCAUGUGCGCCCUUGGCAGCUGAGCCGUAUUG”, the “apparent Kd” value was found to be 27.9 nM under setting [5] and 171 nM under setting [6].

For “GGAAGCCGCUAGAAGGAAUAGCACGGGUGCUAAUUAGGAUAUAGUGUCCCAGCACAUGAGGAUCACCCAUGUAUAACACGAUCC”, the “apparent Kd” value by setting is: under setting [1], 20.1 nM; under setting [2], 16.9 nM.

With “CACGAUCGAGAAGAGUGCAACAUGAGGAUCACCCAUGUAUUCAGAAGGGCCACGACCUUAGUAGGGCAGGAUAUGAUACGAUAC”, the “apparent Kd” value is 26.2 nM under setting [1] and 19.9 nM under setting [2].

For the sequence “GGUCCCAUGCGACAGGAUAUUGGAUGCAGCACAUGAGGAUCACCCAUGUAUACAGUUAUGGAUAACAAGAAGGGUCGCUUUGCAUA”, the “apparent Kd” value turned out to be 45.3 nM under setting [1] and 15.2 nM under setting [2].

“AAAUAUCAGUAGAAGGGCAUUUAAUCGAGACAUGCAGGAUAUACCAAUAACAGAUAAUUCUACAUGAGGAUCACCCAUGUACAG”: the “apparent Kd” value under setting [1] stood at 12.7 nM and the “apparent Kd” value under setting [2] turned out to be 9.19 nM.

In the case of “GGUCAGCAGUCGGCCGCCACUAGUAUACAUGAGGAUCACCCAUGUCCCUUGCGCCUCACCGAUUUUAGGACCGGGACACUGCCUG”, the “apparent Kd” value under setting [7] was 32.8 nM and the “apparent Kd” value under setting [8] came out at 29.3 nM.

With “GCAAGGUUUGUAGGAUAUCGCGUGUGAUUGAACAUGAGGAUCACCCAUGUGGAGGUUCCAUUAUCCGAGAAGGACAAGACUCGA”, the “apparent Kd” value reads like this: under setting [3], 155 nM; under setting [4], 84.2 nM.

As for “AAUCUGAUUGCGGCCGCCACUAAUUUUCCAUGAGUAUUGCAAUUACAUGAGGAUCACCCAUGUCAUAGGACCGGGCAUGACAUCU”, the “apparent Kd” value (designed as: ON switch for tryptophan, no ligand) came to 303 nM and the “apparent Kd” value (ligand present: tryptophan, designed as: ON switch for tryptophan) is 240 nM.

Take “AUAUGCGAUUGAGGAUAUAGGGAGAGGCUAACUCUAGAAGGCAAUGUAUGGAAUAGCUUACACAUGAGGAUCACCCAUGUUGCU”: the “apparent Kd” value under setting [1] came out at 9.73 nM and the “apparent Kd” value under setting [2] came out at 7.27 nM.

With “GUAUGGCUCGAGGAUAUGUACGUAGGAGACUAGACAGAAGGCGAUACAUGAGGAUCACCCAUGUCCUAUUAACC”, the “apparent Kd” value was found to be 188 nM under setting [3] and 129 nM under setting [4].

For “GACUAACAUGAGGAUCACCCAUGUGAAGAUACCAGUAAUUUCACCUACCCUUGGCAGCUUUUUUUGAACGGCCUGAAUGCCUUGU”, the “apparent Kd” value by setting is: (designed as: ON switch for theophylline, no ligand) 11.3 nM; under setting [9], 17.1 nM.

On to “CCGAAUCAAACUGAUAGUCUACAUGAGGAUCACCCAUGUGAAAAGGAUAUCUUUUGAACUGACGAAGAGAAGGUUUUAGAGGGU”, for which the “apparent Kd” value under setting [3] was 7.77 nM and the “apparent Kd” value under setting [4] was found to be 8 nM.

With “GUAACACAUGAGGAUCACCCAUGUUCCGAUACCAGUAUUGAAGAUUACCCUUGGCAGCGGGUAGGUCGGAGUGGACGGCCCGAGC”, the “apparent Kd” value under setting [9] worked out at 26.1 nM.

For the sequence “AGCAUGGUUGGAGGAUAUUCCGCCGUAGUGCUGAAUCCCGGACAUGAGGAUCACCCAUGUGAGCGGAAGAAGGCCAAGUUGUCC”, the “apparent Kd” value by setting is: under setting [3], 15.5 nM; under setting [4], 63.2 nM.

For the sequence “AAUCUCUCUGCAGGAUAUGGUCGCUGAGCUACUCCAGAAGGGCAGUGAGUAAGAUCGUCAGACAUGAGGAUCACCCAUGUAUUU”, the “apparent Kd” value is, setting by setting: under setting [3], 35.8 nM; under setting [4], 30.9 nM.

On to “UUCUUACAUGAGGAUCACCCAUGUUCUGAUAGAGCAGGAUAUGAUGGUUAGAAGUAGAAAUCAGAAGGGCUCCAUG”, for which the “apparent Kd” value reads like this: under setting [1], 100 nM; under setting [2], 19.8 nM.

In the case of “UUUCUGUUACAGAAGGGAAGGAAACAUGAGGAUCACCCAUGUCCACGCCGUUUACAUUCGGCCGUUCAGGAUAUGUCAUAUUGA”, the “apparent Kd” value worked out at 23.1 nM under setting [1] and 17 nM under setting [2].

On to “UUAGUACUAGGAUAUACGAUGGAAAGGAGAGCCUUACAAAUACAUGAGGAUCACCCAUGUAGAAGGAGUUGCCA”, for which the “apparent Kd” value by setting is: under setting [3], 6.27 nM; under setting [4], 5.93 nM.

Consider “ACACCACAGCAGAAGGGUACAUUCUCCACGCGUACAGGAUAUGCGGACUCGGCGUCUCUGACAUGAGGAUCACCCAUGUUUUCU”, for which the “apparent Kd” value by setting is: under setting [1], 85.9 nM; under setting [2], 29.1 nM.

On to “UAAUCGUAGGCGGCCGCCACUUUUUGGUAGUGUCCAUUGUACACUCACAUGAGGAUCACCCAUGUAAGGACCGGGCCCGCAUCAG”, for which the “apparent Kd” value is, setting by setting: under setting [7], 17 nM; under setting [8], 16.7 nM.

Regarding “AAAAUACAUGAGGAUCACCCAUGUGCUUUCUAUUCAGGAUAUGGUGGUACAGUGGACAUACCAGAAGGGAAUGAAA”, the “apparent Kd” value runs as follows: under setting [1], 11.1 nM; under setting [2], 8.34 nM.

Turning to “CUCGCUAAAGUAGGAUAUACACAGACAUGAGGAUCACCCAUGUAACGAUGAACCCUUAUUAGAUGGUAGAAGGACUCAAGGCCG”, the “apparent Kd” value under setting [3] was found to be 13.1 nM.

With “AACGCGCAAGAGAAGGGACGGGAGAUUCCGUGGGCUCUGAUCCUACAUGAGGAUCACCCAUGUAGUCAGGAUAUCUGGAGACGC”, the “apparent Kd” value under setting [3] turned out to be 106 nM and the “apparent Kd” value under setting [4] was found to be 124 nM.

With “UAGAUAAGAAUCAAGGAUAUGAAAAGGCACACAUGAGGAUCACCCAUGUCAAGCACAAAAUGACGUCAGAAGGUGAUAAGCAGCAA”, the “apparent Kd” value is, setting by setting: under setting [1], 57.6 nM; under setting [2], 35 nM.

With “AAGGCGUCAGGAUAUACGUCAUCUUCAAAUAACAUAACAAUACAUGAGGAUCACCCAUGUAGAAGGGACCAGCC”, the “apparent Kd” value under setting [3] worked out at 6.37 nM and the “apparent Kd” value under setting [4] is 6.46 nM.

On to “CUGUUUACAUGAGCCCGUCAUAUAUACGAUACCAGUUAAAGAUGAAACCCUUGGCAGCGUAGGACAUGAGGAUCACCCAUGUGCC”, for which the “apparent Kd” value was 18.6 nM under setting [5] and 33.1 nM under setting [6].

For the sequence “CUCUCGGCAGGAUAUCGGCAGAUAAACAUGAGGAUCACCCAUGUGUUCUUAAAAUUCCGUCGAGAAGGGCCGCGAU”, the “apparent Kd” value under setting [3] stood at 4.68 nM and the “apparent Kd” value under setting [4] worked out at 5.16 nM.

As for “CCUUUACAUGAGGAUCACCCAUGUGAAAUGGAUUGCGUAAAUAGAAGGCAUCAGAUCGUACAUGAUGAGGAUAUAUUAUCGAGU”, the “apparent Kd” value by setting is: under setting [1], 15.3 nM; under setting [2], 7.44 nM.

Take “AAUGAAUCCAAGAAGGAACACCAGGCGCACGUAAUCCAACAUGAGGAUCACCCAUGUAUAUUCUGUAAGGAUAUUGGAUUAAAG”: the “apparent Kd” value amounted to 7.45 nM under setting [3] and 7.24 nM under setting [4].

In the case of “AAAUGUGUAUAGGAUAUCUUGACCCACGCAUUCAGAGAAGGAUACACAUGAGGAUCACCCAUGUUGAGACGGAA”, the “apparent Kd” value under setting [3] worked out at 15.5 nM and the “apparent Kd” value under setting [4] amounted to 43.9 nM.
